Screening data as filed in PubChem BioAssay.
APP 5'UTR act: APP 5'UTR luciferase reporter activation; SH-SY5Y APP 5'UTR luciferase reporter, luminescence; zero percent = DMSO vehicle wells; activation, % at 2 µM; hit rate 1% among 190,000; AID 1276;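 active = activation above a set limit, based on mean plus 3 SD of controls, cut at about 140% in these data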
STAT3 inh-1: inhibitors of IL-6 induced STAT3 signaling. U3A cells, IL-6 STAT3-luciferase reporter, luminescence; host cell line lacks STAT1. inhibition, % at 5.5 µM. hit rate 0.89% among 190,000;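 active = inhibition above the mean inhibition across all screened compounds plus 3 SD, cut at about 44% in these data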;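 note: 0% = DMSO only wells and 100% = 100 µM nifuroxazide control wells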
STAT1 inh: STAT1 signaling inhibition. NIH 3T3 STAT1-luciferase reporter, IFN-gamma, luminescence. hit rate 0.35% among 200,000. inhibition, % at 5.5 µM;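 active = inhibition above a set limit, the mean inhibition across all tested compounds plus 3 SD, cut at about 34% in these data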;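 note: 0% = IFN-gamma with DMSO and 100% = IFN-gamma with 300 µM nifuroxazide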
NF-kB expr up: NF-kB expression increase, human neuronal cells; hit rate 1.6% among 190,000; NF-kB reporter expression; active compounds read high; fold change at 12.5 µM; in the data active = fold change above about 3.3
STAT3 activator: activators of IL-6 induced STAT3 signaling; U3A cells, IL-6 STAT3-luciferase reporter, luminescence; 100% = signal with IL-6 EC80 alone; activation (% of control), % at 5.6 µM; hit rate 0.91% among 190,000; AID 871;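 active = activation above the screen-wide mean of compound activation plus 3 SD, cut at about 130% in these data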;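 note: 0% = background luminescence of wells with medium and substrate only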
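Material: human U3A cells carrying STAT3-luciferase construct. Measured by: reporter luminescence signal. Timing: compound 1 h, then IL-6 6 h at 37 °C.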
STAT1 act: increases IFN-gamma driven STAT1 reporter signal; NIH 3T3 STAT1-luciferase reporter, luminescence; 100% = IFN-gamma alone, no compound; activation (% of control), % at 5.5 µM; hit rate 2.6% among 200,000; AID 932;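 active = activation above the screen-wide mean activation plus 3 SD, cut at about 130% in these data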;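 note: raw ratio to IFN-gamma control signal so 100% means no change and 0% no light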
STAT3 inh-2: STAT3 inhibition, confirmation assay; hit rate 45% among 1,200; AID 1265; U3A cells, IL-6 STAT3 luciferase reporter, luminescence; cell line lacks STAT1; shares compounds with STAT3 inh-1; inhibition, % at 5.7 µM;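 active = inhibition above the hit cutoff computed for the primary STAT3 screen, cut at about 44% in these data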;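 note: 0% = IL-6 plus DMSO and 100% = IL-6 plus nifuroxazide control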
NFkB inh STAT3ct: NF-kappaB inhibition in STAT3 inhibitor counter-screen. shares compounds with STAT3 inh-1. HEK293T NF-kB luciferase reporter, TNF-alpha induced. inhibition, % at 5.7 µM. hit rate 36% among 1,200. AID 1308;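 active = inhibition above the mean of solvent-only control wells plus 3 SD, cutoff set per campaign, cut at about 13% in these data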;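 note: 0% = TNF-alpha with DMSO and 100% = TNF-alpha with MG high control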
STAT1 inh STAT3c: STAT1 inhibition in STAT3 inhibitor counter-screen; inhibition, % at 5.7 µM; AID 1317; shares compounds with STAT3 inh-1; hit rate 27% among 1,200; NIH 3T3 STAT1-luciferase reporter, IFN-gamma induced, luminescence;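 active = inhibition above the mean plus 3 SD of solvent-only control wells, limit set per screening run, cut at about 16% in these data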;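 note: 0% = DMSO with IFN-gamma and 100% = nifuroxazide control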
Active calls of the source: *. Sampled rows, rich in hits. Any-hit rate of the full collection: about 5.1%.

Screening Cc1nc(C)c(C(=O)Nc2ccc(Oc3ccccc3)cc2)o1 returned APP 5'UTR act -8, STAT3 inh-1 55*, STAT1 inh 21, NF-kB expr up 0.87, STAT3 activator 57, STAT1 act 81, STAT3 inh-2 28, NFkB inh STAT3ct 3 and STAT1 inh STAT3c -2.
Screening COc1ccc(C2CC(c3cccs3)=NN2S(=O)(=O)c2ccc(C)cc2)cc1 (stereo unspecified) returned APP 5'UTR act 9, STAT3 inh-1 10, STAT1 inh 6, STAT3 activator 99 and STAT1 act 91.
For CCc1ccc(CN2CCN(C(=O)c3cccc(OC)c3OC)CC2)cc1 the results were APP 5'UTR act -10, STAT3 inh-1 60*, STAT1 inh 4, NF-kB expr up 1.1, STAT3 activator 53, STAT1 act 87, STAT3 inh-2 41, NFkB inh STAT3ct 10 and STAT1 inh STAT3c 6.
COCCn1c(C)cc(C2=NNC(=Nc3ccc(Cl)cc3Cl)SC2)c1C was read as APP 5'UTR act -6, STAT3 inh-1 0, STAT1 inh -2, NF-kB expr up 1, STAT3 activator 104 and STAT1 act 102.
`COc1ccc(-n2c(-c3ccc(Cl)cc3)c[n+]3c2CCc2ccccc2-3)cc1` gave APP 5'UTR act 8, STAT3 inh-1 63*, STAT1 inh 23, NF-kB expr up 0.7, STAT3 activator 49, STAT1 act 78, STAT3 inh-2 50*, NFkB inh STAT3ct 0 and STAT1 inh STAT3c 20*.
Screening CC1(C)C(=O)OC(C(=O)c2ccccc2)C2(CCCCC2)C1=O (stereo unspecified) returned APP 5'UTR act 11, STAT3 inh-1 -2, STAT1 inh 3, NF-kB expr up 1.1, STAT3 activator 102 and STAT1 act 97.
COc1ccc(/C=N/NC(=S)Nc2cccc(C(=O)O)c2)cc1 was read as APP 5'UTR act 29, STAT3 inh-1 78*, STAT1 inh 29, NF-kB expr up 1.5, STAT3 activator 36, STAT1 act 72, STAT3 inh-2 52*, NFkB inh STAT3ct 6 and STAT1 inh STAT3c -5.
`CC1CCC2C(=O)N(c3ccc(Cc4ccncc4)cc3)C(=O)C2C1` (stereo unspecified) gave APP 5'UTR act 0, STAT3 inh-1 74*, STAT1 inh 32, NF-kB expr up 0.97, STAT3 activator 38, STAT1 act 70, STAT3 inh-2 70*, NFkB inh STAT3ct 23* and STAT1 inh STAT3c 21*.
`CN(C)S(=O)(=O)Oc1cccc(C(=O)Nc2ccc(Cl)cc2)c1` gave APP 5'UTR act 141*, STAT3 inh-1 71*, STAT1 inh -10, NF-kB expr up 5.3*, STAT3 activator 48, STAT1 act 109, STAT3 inh-2 56*, NFkB inh STAT3ct -11 and STAT1 inh STAT3c -50.
`CCOc1ccc(NC(=O)c2cnsn2)cc1` gave APP 5'UTR act 153*, STAT3 inh-1 49*, STAT1 inh -24, NF-kB expr up 3.5*, STAT3 activator 60, STAT1 act 122, STAT3 inh-2 14, NFkB inh STAT3ct -26 and STAT1 inh STAT3c -46.
Screening C=CCn1c(SCC(=O)Nc2ccccc2-c2ccccc2)nc2cc(C(=O)O)ccc2c1=O returned APP 5'UTR act 9, STAT3 inh-1 7, STAT1 inh -6, NF-kB expr up 1.1, STAT3 activator 97 and STAT1 act 105.
Cn1nc(CC(=O)Nc2ccc3c(c2)OCCO3)c2ccccc2c1=O was read as APP 5'UTR act -5, STAT3 inh-1 83*, STAT1 inh 26, NF-kB expr up 0.6, STAT3 activator 34, STAT1 act 76, STAT3 inh-2 78*, NFkB inh STAT3ct 34* and STAT1 inh STAT3c 28*.
Screening CCOCC(=O)Nc1nc2ccc(OC)cc2s1 returned APP 5'UTR act 73, STAT3 inh-1 28, STAT1 inh -28, NF-kB expr up 3.3, STAT3 activator 81 and STAT1 act 126.
For CC#C[C@]1(O)CC[C@H]2[C@@H]3CCC4=CC(=O)CCC4=C3[C@@H](c3ccc(N(C)C)cc3)C[C@@]21C the results were APP 5'UTR act 26, STAT3 inh-1 -4, STAT1 inh 2, NF-kB expr up 0.66, STAT3 activator 106 and STAT1 act 99.
For O=C(Nc1ccc2c(c1)C(=O)N(CC1CCCO1)C2=O)c1ccc(Cl)c(Cl)c1 (stereo unspecified) the results were APP 5'UTR act 0, STAT3 inh-1 72*, STAT1 inh -11, NF-kB expr up 1.1, STAT3 activator 41, STAT1 act 110, STAT3 inh-2 62*, NFkB inh STAT3ct 14* and STAT1 inh STAT3c -16.
`COc1ccc(CNC(=O)c2noc3c2CCCCC3)cc1` gave APP 5'UTR act -1, STAT3 inh-1 7, STAT1 inh -5, NF-kB expr up 1.6, STAT3 activator 99 and STAT1 act 106.
Screening Cc1cc(C(=O)COC(=O)c2n[nH]c3ccccc23)c(C)n1CC1CCCO1 (stereo unspecified) returned APP 5'UTR act 168*, STAT3 inh-1 64*, STAT1 inh 1, NF-kB expr up 1, STAT3 activator 47, STAT1 act 99, STAT3 inh-2 20, NFkB inh STAT3ct -5 and STAT1 inh STAT3c -70.
`O=C(NC(c1ccc(Cl)cc1)c1c(O)ccc2ccccc12)c1ccccc1` (stereo unspecified) gave APP 5'UTR act -8, STAT3 inh-1 -12, STAT1 inh 0, NF-kB expr up 1.1, STAT3 activator 108 and STAT1 act 100.
`COc1ccc(N(CC(=O)NCCc2ccc(Cl)cc2)S(=O)(=O)c2c(C)[nH]c(=O)[nH]c2=O)cc1` gave APP 5'UTR act 5, STAT3 inh-1 -6, STAT1 inh -3, NF-kB expr up 1.2, STAT3 activator 113 and STAT1 act 103.
Screening O=C(O)c1cnc2ccccc2n1 returned APP 5'UTR act -7, STAT3 inh-1 10, STAT1 inh 3, NF-kB expr up 1.6, STAT3 activator 98 and STAT1 act 97.
`COc1ccc(CN(C)Cc2nc(Cc3cccc(F)c3)no2)c2cccnc12` gave APP 5'UTR act -3, STAT3 inh-1 61*, STAT1 inh 25, NF-kB expr up 0.87, STAT3 activator 52, STAT1 act 76, STAT3 inh-2 62*, NFkB inh STAT3ct 19* and STAT1 inh STAT3c 26*.
